Drawing on ChEMBL document CHEMBL1944511, “Bakuchiol derivatives as novel and potent cytotoxic agents: a report” (Eur J Med Chem, 2012), this text covers inhibition of growth for one compound.

Format in all cases: functional
The subject of one assay is A549. Kind of assay: Growth inhibition of human A549 cells at 20 uM after 48 hrs by sulpharhodamine B assay. The conditions noted are these: A549, 48 h, read-out: GI. Summed up: (§1)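 This is the SRB protein-stain assay on adherent cells in RPMI-1640/MEM with 10% FCS. Each compound in DMSO (vehicle <0.2%) was applied at a single fixed concentration for 48 h. Cells were fixed with TCA and stained with SRB, and the dye was solubilised in Tris and read at 570/620 nm. Percent growth inhibition is relative to vehicle-treated controls, reported as mean ± SD of three experiments run in triplicate.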

For another assay, the system named is PC-3. Description: Growth inhibition of human PC3 cells at 20 uM after 48 hrs by sulpharhodamine B assay. The conditions noted are these: PC-3, 48 h, read-out: GI. Summed up: as §1
The subject of a further assay is OVCAR-5. Kind of assay: Growth inhibition of human OVCAR5 cells at 20 uM after 48 hrs by sulpharhodamine B assay. The conditions noted are these: OVCAR-5, 48 h, read-out: GI. The method in brief: (§2)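 Cells grown at 37 °C, 5% CO2 in RPMI-1640/MEM with 10% FCS and penicillin/streptomycin, then seeded in 96-well plates and allowed to adhere overnight. Compound was added in DMSO (vehicle <0.2% in untreated controls) and incubated 48 h. Cells were fixed with ice-cold TCA, stained with 0.4% SRB in 1% acetic acid, and the dye solubilised in 10 mM Tris-base. OD read at 570 nm (reference 620 nm).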

For a further assay, the system named is IMR-32. Description: Growth inhibition of human IMR32 cells at 20 uM after 48 hrs by sulpharhodamine B assay. The settings on record: IMR-32, 48 h, read-out: GI. The method in brief:
as §1

For a further assay, the system named is HeLa. Description: Growth inhibition of human HeLa cells at 20 uM after 48 hrs by sulpharhodamine B assay. The conditions noted are these: read-out: GI. The method in brief:
as §2

Another assay concerns THP-1. Kind of assay: Growth inhibition of human THP1 cells at 20 uM after 48 hrs by sulpharhodamine B assay. The settings on record: THP-1, 48 h, read-out: GI. Summed up: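 Cells grown in RPMI-1640/MEM with 10% FCS, penicillin/streptomycin, 37 °C, 5% CO2. Seeded in 96-well plates, allowed to adhere overnight, then exposed 48 h to analogs in DMSO (vehicle <0.2% in controls). TCA-fixed, stained with 0.4% SRB in 1% acetic acid, dye solubilized in 10 mM Tris base, OD 570 nm (ref 620 nm). Mean ± SD of three experiments run in triplicate.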

Another assay relates to DU-145. Kind of assay: Growth inhibition of human DU145 cells at 20 uM after 48 hrs by sulpharhodamine B assay. The settings on record: DU-145, 48 h, read-out: GI. The method in brief:
as §1

The next assay concerns HCT-15. Kind of assay: Growth inhibition of human HCT15 cells at 20 uM after 48 hrs by sulpharhodamine B assay. The conditions noted are these: HCT-15, 48 h, read-out: GI. The method in brief:
as §1

On to `O=c1[nH]cc(F)c(=O)[nH]1` [FLUOROURACIL], for which the inhibition of growth at 20 µM in the assay on A549 is 76%; in the assay on PC-3, 75%; in the assay with OVCAR-5 it was 75%; in the assay with IMR-32, 79%; with HeLa, 71%; in the assay with THP-1, 85%. Besides, the inhibition of growth at 20 µM came out at 75% in the assay on DU-145 and 63% in the assay on HCT-15.
